Experimental data as given in article PMC10432884 (Clinical and Translational Science, 2023).
Where two headings read alike, the source gives them in different places.

How the values were obtained:
[1] = system: healthy subjects; assay: First-in-human trial, food-interaction; type: in vivo
Method in brief: (§1)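 Safety covered all dosed subjects in the SAD, MAD and FI phases: AEs (MedDRA 21.1), concomitant medication, vital signs, ECGs, physical exams and safety labs. BP was taken after 5 min supine, then ≥1 min sitting and 1–3 min standing. Orthostasis was defined as an SBP fall ≥20 mmHg or DBP fall ≥10 mmHg within 3 min standing. TEAEs were summarized by treatment, organ class, severity and drug-relatedness.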

[2] = SAD phase pharmacokinetics; type: in vivo, human; conditions: for AUC(0-t) / Tmax / AUC(0-inf) / Cmax / half-life: human, plasma, oral; for AUC(0-t): AUClast; for AUC(0-inf): AUCinf; for Cmax: C max
Method in brief: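 Single oral doses of 0.3–50 mg after ≥10 h fast. Plasma (K-EDTA) was sampled predose and […]; urine was collected for 48 h. Assay was validated LC-MS/MS (plasma LLOQ 1.00 ng/mL; below-LLOQ set to 0). AUClast, Cmax and Tmax were derived at all doses; AUCinf, clearance and t1/2 from 10 mg upward. Urinary excretion and renal clearance were also derived. Steady-state time was estimated from these SAD data.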

[3] = system: healthy subjects; assay: MAD phase blood pressure; type: in vivo, human
Method in brief: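 Double-blind MAD phase: four cohorts of 10 healthy subjects, randomized 4:1 to oral tablet (2, 5, 10, 15 mg) or placebo q.d. for 14 days after ≥10 h fast. BP and pulse were recorded predose daily and at 1, 2, 4, 6, 12 h on days 1, 2 and 14. Orthostatic BP was taken 24 and 48 h after the last dose. ANCOVA (treatment, time, treatment×time; random subject; predose covariate) gave LSM differences versus placebo with 95% CI.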

[4] = system: healthy subjects; assay: First-in-human trial, all phases: overall safety and tolerability; type: in vivo
Method in brief: as §1

[5] = system: healthy subjects
[6] = dogs, preclinical experiments, cited from earlier work
[7] = monkeys, preclinical experiments, cited from earlier work
[8] = FI sequence 10 mg Fasted‐Fed (n = 7)
[9] = FI sequence 10 mg Fed‐Fasted (n = 7)
[10] = both, 10 mg, GeoMean, SAD 10 mg
[11] = SAD pooled zagociguat group (n = 42)

## Fc1ccccc1Cc1nc(-c2nc(C(F)(F)F)n[nH]2)cn2ccnc12 [zagociguat, 8‐(2‐fluorobenzyl)‐6‐(3‐(trifluoromethyl)‐1H‐1,2,4‐triazol‐5‐yl)imidazo[1,2‐a]pyrazine]
[1]; FI phase
  Orthostatic hypotension events: No orthostatic hypotension events
[1]; FI phase, 10 mg, fed and fasted
  Subjects with dizziness TEAEs: Three
[1]; [8]
  Subjects discontinued from study drug due to ≥1 TEAE: 0 n
  Subjects with ≥1 SAE: 0 n
  Subjects with ≥1 study drug related TEAE: 2 n
  TEAEs: 7 n
[1]; [9]
  Subjects discontinued from study drug due to ≥1 TEAE: 0 n
  Subjects with ≥1 SAE: 0 n
  Subjects with ≥1 study drug related TEAE: 1 n
  TEAEs: 7 n
[2]; SAD
  Dose level from which detectable in urine: 10 mg
[2]; both, 3 mg, GeoMean, SAD 3 mg
  AUC(0-t): 11.4 µg·h/mL
[2]; both, 3 mg, Median, SAD 3 mg
  AUC(0-t): 11.2 µg·h/mL
[2]; both, 3 mg, T max, Median, SAD 3 mg
  Tmax: 2.1 h
[2]; [10]
  AUC(0-inf): 92.3 µg·h/mL
  AUC(0-t): 57.6 µg·h/mL
  Cmax: 1190 ng/mL
[2]; both, 10 mg, Median, SAD 10 mg
  AUC(0-inf): 95 µg·h/mL
  AUC(0-t): 57.9 µg·h/mL
  Cmax: 1290 ng/mL
[2]; both, 10 mg, T max, Median, SAD 10 mg
  Tmax: 3.5 h
[2]; both, 10 mg, t 1/2, GeoMean, SAD 10 mg
  half-life: 63.4 h
[2]; both, 10 mg, t 1/2, Median, SAD 10 mg
  half-life: 64.8 h
[2]; both, 20 mg, GeoMean, SAD 20 mg
  Cmax: 2190 ng/mL
[2]; 0.3 mg, GeoMean, SAD 0.3 mg
  AUC(0-t): 1.06 µg·h/mL
  Cmax: 40 ng/mL
[2]; 0.3 mg, Median, SAD 0.3 mg
  AUC(0-t): 1.09 µg·h/mL
  Cmax: 40.5 ng/mL
[2]; 0.3 mg, T max, Median, SAD 0.3 mg
  Tmax: 0.8 h
[2]; 1 mg, GeoMean, SAD 1 mg
  AUC(0-t): 4.34 µg·h/mL
  Cmax: 142 ng/mL
[2]; 1 mg, Median, SAD 1 mg
  AUC(0-t): 4.46 µg·h/mL
  Cmax: 150 ng/mL
[2]; 1 mg, T max, Median, SAD 1 mg
  Tmax: 1 h
[2]; 3 mg, GeoMean, SAD 3 mg
  Cmax: 373 ng/mL
[2]; 3 mg, Median, SAD 3 mg
  Cmax: 372 ng/mL
[2]; 20 mg, GeoMean, SAD 20 mg
  AUC(0-inf): 194 µg·h/mL
  AUC(0-t): 167 µg·h/mL
[2]; 20 mg, Median, SAD 20 mg
  AUC(0-inf): 180 µg·h/mL
  AUC(0-t): 158 µg·h/mL
  Cmax: 2260 ng/mL
[2]; 20 mg, T max, Median, SAD 20 mg
  Tmax: 4 h
[2]; 20 mg, t 1/2, GeoMean, SAD 20 mg
  half-life: 67.1 h
[2]; 20 mg, t 1/2, Median, SAD 20 mg
  half-life: 68 h
[2]; 30 mg, GeoMean, SAD 30 mg
  AUC(0-inf): 272 µg·h/mL
  AUC(0-t): 251 µg·h/mL
  Cmax: 3370 ng/mL
[2]; 30 mg, Median, SAD 30 mg
  AUC(0-inf): 288 µg·h/mL
  AUC(0-t): 273 µg·h/mL
  Cmax: 3650 ng/mL
[2]; 30 mg, T max, Median, SAD 30 mg
  Tmax: 4.5 h
[2]; 30 mg, t 1/2, GeoMean, SAD 30 mg
  half-life: 65.7 h
[2]; 30 mg, t 1/2, Median, SAD 30 mg
  half-life: 62.2 h
[2]; 50 mg, GeoMean, SAD 50 mg
  AUC(0-inf): 478 µg·h/mL
  AUC(0-t): 425 µg·h/mL
  Cmax: 5730 ng/mL
[2]; 50 mg, Median, SAD 50 mg
  AUC(0-inf): 471 µg·h/mL
  AUC(0-t): 427 µg·h/mL
  Cmax: 5820 ng/mL
[2]; 50 mg, T max, Median, SAD 50 mg
  Tmax: 5 h
[2]; 50 mg, t 1/2, GeoMean, SAD 50 mg
  half-life: 57 h
[2]; 50 mg, t 1/2, Median, SAD 50 mg
  half-life: 57.3 h
[2]; Mean t 1/2, range, single administrations of 10–50 mg
  half-life: 57 to 68 h
[2]; Median T max, range, SAD doses of 0.3–3 mg
  Tmax: 0.5 to 2.1 h
[2]; Median T max, range, SAD doses of 10–50 mg
  Tmax: 3.5 to 5 h
[2]; preliminary PK data from the SAD phase
  Estimated time to steady-state: 11 days
[3]; MAD 2 mg q.d., over 14 days, 95% CI: −10.9, −1.3, p = 0.015
  Mean DBP, LSMs difference from placebo: −6.1 mmHg
[3]; MAD 2 mg q.d., over 14 days, 95% CI: −11.6, −0.6, p = 0.032
  Mean SBP, LSMs difference from placebo: −6.1 mmHg
[3]; MAD 5 mg q.d., day 14, 95% CI: −13.0, −2.0, p = 0.009
  DBP, maximum difference from placebo: −7.5 mmHg
[3]; MAD 5 mg q.d., over 14 days, 95% CI: −11.0, −1.4, p = 0.014
  Mean DBP, LSMs difference from placebo: −6.2 mmHg
[3]; MAD 10 and 15 mg groups
  SBP or DBP change: No decreases
[3]; maximum over dose groups
  Reduction in mean diastolic blood pressure: up to 7.5 mmHg
  Reduction in mean systolic blood pressure: up to 6.1 mmHg
[4]; across all study phases
  Severity of observed TEAEs: mild and transient
[4]; all doses evaluated, all study phases
  Tolerability: well‐tolerated
[4]; all phases
  Bleeding time and bleeding events: no increases in bleeding time nor any bleeding events
[4]; all study phases
  Deaths or other serious AEs: No deaths or other serious AEs
[5]; SAD 0.3 mg (n = 6)
  Subjects discontinued from study drug due to ≥1 TEAE: 0 n
  Subjects with ≥1 SAE: 0 n
  Subjects with ≥1 TEAE: 2 (33.3%) n (%)
  Subjects with ≥1 study drug related TEAE: 2 n
  TEAEs: 5 n
[5]; SAD 1 mg (n = 6)
  Subjects discontinued from study drug due to ≥1 TEAE: 0 n
  Subjects with ≥1 SAE: 0 n
  Subjects with ≥1 TEAE: 2 (33.3%) n (%)
  Subjects with ≥1 study drug related TEAE: 1 n
  TEAEs: 5 n
[5]; SAD 3 mg
  Orthostatic hypotension TEAE: One
[5]; SAD 3 mg (n = 6)
  Subjects discontinued from study drug due to ≥1 TEAE: 0 n
  Subjects with ≥1 SAE: 0 n
  Subjects with ≥1 TEAE: 3 (50.0%) n (%)
  Subjects with ≥1 study drug related TEAE: 2 n
  TEAEs: 7 n
[5]; SAD 10 mg (n = 6)
  Subjects discontinued from study drug due to ≥1 TEAE: 0 n
  Subjects with ≥1 SAE: 0 n
  Subjects with ≥1 TEAE: 2 (33.3%) n (%)
  Subjects with ≥1 study drug related TEAE: 2 n
  TEAEs: 7 n
[5]; SAD 20 mg (n = 6)
  Subjects discontinued from study drug due to ≥1 TEAE: 0 n
  Subjects with ≥1 SAE: 0 n
  Subjects with ≥1 TEAE: 3 (50.0%) n (%)
  Subjects with ≥1 study drug related TEAE: 2 n
  TEAEs: 5 n
[5]; SAD 30 mg (n = 6)
  Subjects discontinued from study drug due to ≥1 TEAE: 0 n
  Subjects with ≥1 SAE: 0 n
  Subjects with ≥1 TEAE: 5 (83.3%) n (%)
  Subjects with ≥1 study drug related TEAE: 5 n
  TEAEs: 13 n
[5]; SAD 50 mg (4/6 subjects)
  Subjects with gastrointestinal (GI)-related TEAEs: 66.7%
[5]; SAD 50 mg (n = 6)
  Subjects discontinued from study drug due to ≥1 TEAE: 0 n
  Subjects with ≥1 SAE: 0 n
  Subjects with ≥1 TEAE: 5 (83.3%) n (%)
  Subjects with ≥1 study drug related TEAE: 3 n
  TEAEs: 15 n
[5]; SAD all cohorts except 50 mg (1/6 subjects each)
  Subjects with gastrointestinal (GI)-related TEAEs: 16.7%
[5]; SAD all zagociguat-treated subjects (8 of 42), none on placebo
  Subjects with at least one dizziness TEAE: 19.0%
[5]; [11]
  Subjects discontinued from study drug due to ≥1 TEAE: 0 n
  Subjects with ≥1 SAE: 0 n
  Subjects with ≥1 TEAE: 22 (52.4%) n (%)
  Subjects with ≥1 study drug related TEAE: 17 n
  TEAEs: 57 n
[5]; single doses up to 50 mg
  Tolerability: well‐tolerated with no safety signals
[6]; 1 h after oral 1 mg/kg
  CSF/free plasma ratio: 0.45
[6]; 2 h after oral 1 mg/kg
  CSF/free plasma ratio: 0.32
[6]; 4 h after oral 1 mg/kg
  CSF/free plasma ratio: 0.3
[6]; 8 h after oral 1 mg/kg
  CSF/free plasma ratio: 0.28
[7]; intravenous administration
  Geometric mean CSF/free plasma ratio: 0.57
[7]; oral administration
  Geometric mean CSF/free plasma ratio: 0.48
